According to ChEMBL document CHEMBL4007489, “First Bispecific Inhibitors of the Epidermal Growth Factor Receptor Kinase and the NF-κB Activity As Novel Anticancer Agents” (J Med Chem, 2017):
Active and inactive are the calls of the source. No cut-off for these calls is given here.

What was measured:
Mus musculus [1] = test: (§1) Toxicity in human MDA-MB-231 cells xenografted NMRI nu/nu mouse assessed as effect on organ morphology at 10 mg/kg, sc administered 5 days post tumor cell inoculation treated for 14 days followed by treatment pause for 6 days followed by treatment continuation on every second day until day 28 measured on day 7, 14 and day 28; type: organism-based; conditions: in vivo
How it was run: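 Female NMRI nu/nu mice (~8 weeks old) received 2 × 10^6 MDA-MB-231 cells in Matrigel into each flank. Dosing began 5 days later (day 1), with 6 mice per group. Compound or vehicle was given sc in PBS/propylene glycol (80:20, v/v) at 1 mg/mL. Behaviour and body weight were followed. Organs were inspected morphologically after sacrifice on day 28.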

[2] = AUC (0 to 24 hrs) in NMRI nu/nu mouse at 10 mg/kg, sc administered as single dose by LC-MS analysis; type: ADME, organism-based; set-up: dose 10 mg/kg, time < 24 hr, route subcutaneous; conditions: in vivo
How it was run: (§2)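 Female NMRI nu/nu mice (28−32 g), nine animals per compound. Single sc injection of 10 mg/kg, formulated at 1 mg/mL in PBS/propylene glycol (80:20, v/v) by ultrasonication. Blood sampled at 10 min, 30 min, 1, 3, 8 and 24 h, two samples per animal, into heparinized tubes. Plasma proteins precipitated with acetonitrile containing griseofulvin internal standard. Quantified by LC-MS against calibration standards prepared in drug-free plasma.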

[3] = Tmax in NMRI nu/nu mouse at 10 mg/kg, sc administered as single dose by LC-MS analysis; type: ADME, organism-based; conditions: in vivo; how it was run: as §2
Mus musculus [4] = test: Toxicity in NMRI nu/nu mouse assessed as effect on organ morphology at 10 mg/kg, sc administered as single dose; type: organism-based; conditions: in vivo
Mus musculus [5] = test: Toxicity in NMRI nu/nu mouse assessed as anomalous behaviour at 10 mg/kg, sc administered as single dose; type: organism-based; conditions: in vivo
Mus musculus [6] = test: as §1, with “body weight” for “organ morphology”; type: organism-based; conditions: in vivo
How it was run: (§3)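 Mice bearing MDA-MB-231 xenografts were monitored for behaviour and body weight over the 28-day sc dosing schedule. Organ morphology was inspected after sacrifice.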

cells = type: cell-based; conditions: Homo sapiens, U-937
[7] = biological target: T1, Epidermal growth factor receptor (Homo sapiens, UniProt P00533); conditions: at 150 nM
[8] = Half life in NMRI nu/nu mouse at 10 mg/kg, sc administered as single dose by LC-MS analysis; type: ADME, organism-based; conditions: in vivo; how it was run: as §2
[9] = Cmax in NMRI nu/nu mouse at 10 mg/kg, sc administered as single dose by LC-MS analysis; type: ADME, organism-based; set-up: dose 10 mg/kg, route subcutaneous; conditions: in vivo; how it was run: as §2
[10] = AUC (0 to infinity) in NMRI nu/nu mouse at 10 mg/kg, sc administered as single dose by LC-MS analysis; type: ADME, organism-based; set-up: dose 10 mg/kg, route subcutaneous, time infinity; conditions: in vivo; how it was run: as §2
[11] = Half life in Sprague-Dawley rat liver microsomes assessed as parent compound remaining at 0.5 uM in presence of NADPH by LC-MS/MS analysis; type: ADME, microsome
[12] = Solubility in water; type: physicochemical; conditions: buffer
[13] = biological target: T1, Epidermal growth factor receptor; test: biochemical; type: cell-based
[14] = Blood clearance in Sprague-Dawley rat by LC-MS/MS analysis; type: ADME
MDA-MB-231 [15] = test: cells; type: functional; conditions: Homo sapiens, MDA-MB-231, 48 h
Mus musculus [16] = test: as §1, with “anomalous behaviour” for “effect on organ morphology”; type: organism-based; conditions: in vivo; how it was run: as §3
[17] = Drug uptake in NMRI nu/nu mouse at 10 mg/kg, sc administered as single dose after 24 hrs by LC-MS analysis; type: ADME, organism-based; conditions: in vivo, read-out: Drug uptake; how it was run: as §2
Homo sapiens [18] = species: Homo sapiens; test: Inhibition of TNFalpha-stimulated NF-kappaB (unknown origin) expressed in human U937 cells at 5 uM incubated for 3 hrs followed by TNFalpha stimulation measured after 2.5 hrs by luciferase reporter gene assay; type: cell-based
[19] = Apparent oral clearance in NMRI nu/nu mouse at 10 mg/kg, sc administered as single dose by LC-MS analysis; type: ADME, organism-based; conditions: in vivo; how it was run: as §2
[20] = biological target: Receptor tyrosine-protein kinase erbB-4 (Homo sapiens) (UniProt Q15303); test: Inhibition of N-terminal GST-tagged human recombinant ERBB4 expressed in baculovirus expression system
MDA-MB-231 [21] = test: Antitumor activity against human MDA-MB-231 cells xenografted in NMRI nu/nu mouse at 10 mg/kg, sc administered 5 days post tumor cell inoculation treated for 14 days followed by treatment pause for 6 days measured after 21 days; type: functional, organism-based
How it was run: (§4)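 MDA-MB-231 cells, 2 × 10^6 per site in Matrigel, injected into both flanks of female NMRI nu/nu mice about 8 weeks old; 6 mice per group. From day 5 after inoculation (day 1), sc dosing in PBS/propylene glycol 80:20. Dosing every weekday for 14 days, then a 6-day pause, then every second day from day 21 to sacrifice on day 28. Tumor diameters measured weekly by calipers; unpaired two-tailed t test against vehicle.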

MDA-MB-231 [22] = test: as §1, with “Antitumor activity against” for “Toxicity in”, “xenografted in” for “xenografted”, “mouse” for “mouse assessed as effect on organ morphology”; type: functional, organism-based; how it was run: as §4
[23] = biological target: Serine/threonine-protein kinase pim-1 (Homo sapiens, UniProt P11309); test: Inhibition of human recombinant full length His-tagged PIM-1 expressed in baculovirus expression system
Homo sapiens [24] = species: Homo sapiens; test: Inhibition of TNFalpha-stimulated NF-kappaB (unknown origin) expressed in human U937 cells at 1 to 5 uM incubated for 3 hrs followed by TNFalpha stimulation measured after 2.5 hrs by luciferase reporter gene assay; type: cell-based

T1 sequence (P00533 whole entry): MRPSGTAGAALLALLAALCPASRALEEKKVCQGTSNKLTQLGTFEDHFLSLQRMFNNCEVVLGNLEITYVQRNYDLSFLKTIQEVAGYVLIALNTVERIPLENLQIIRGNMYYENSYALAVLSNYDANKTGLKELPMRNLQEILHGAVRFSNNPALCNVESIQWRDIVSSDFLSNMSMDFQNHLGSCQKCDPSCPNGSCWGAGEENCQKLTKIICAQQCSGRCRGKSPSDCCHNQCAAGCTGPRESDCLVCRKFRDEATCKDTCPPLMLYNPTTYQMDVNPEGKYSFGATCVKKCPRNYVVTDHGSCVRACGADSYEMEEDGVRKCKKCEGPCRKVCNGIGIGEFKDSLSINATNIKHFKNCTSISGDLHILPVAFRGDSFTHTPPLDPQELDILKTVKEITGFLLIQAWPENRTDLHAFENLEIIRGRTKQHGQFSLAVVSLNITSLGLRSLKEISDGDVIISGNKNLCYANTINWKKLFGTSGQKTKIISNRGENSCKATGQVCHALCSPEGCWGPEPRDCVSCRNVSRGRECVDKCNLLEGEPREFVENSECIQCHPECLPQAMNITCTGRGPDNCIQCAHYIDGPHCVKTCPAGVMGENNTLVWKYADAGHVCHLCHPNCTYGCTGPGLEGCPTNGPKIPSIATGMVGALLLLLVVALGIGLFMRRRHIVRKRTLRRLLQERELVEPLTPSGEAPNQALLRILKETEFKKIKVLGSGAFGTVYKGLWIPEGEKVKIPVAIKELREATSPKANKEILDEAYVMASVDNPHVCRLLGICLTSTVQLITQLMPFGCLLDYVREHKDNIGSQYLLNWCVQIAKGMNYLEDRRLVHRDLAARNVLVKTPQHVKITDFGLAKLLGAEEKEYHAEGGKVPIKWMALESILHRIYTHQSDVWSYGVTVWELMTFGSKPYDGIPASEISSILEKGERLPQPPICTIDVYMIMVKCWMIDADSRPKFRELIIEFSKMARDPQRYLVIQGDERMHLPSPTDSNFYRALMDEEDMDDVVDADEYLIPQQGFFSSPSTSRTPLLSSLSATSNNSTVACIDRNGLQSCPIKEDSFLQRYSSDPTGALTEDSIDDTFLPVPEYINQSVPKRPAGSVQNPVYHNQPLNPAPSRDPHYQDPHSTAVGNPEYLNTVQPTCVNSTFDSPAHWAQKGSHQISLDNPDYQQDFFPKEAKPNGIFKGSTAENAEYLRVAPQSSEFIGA
Receptor tyrosine-protein kinase erbB-4 (Homo sapiens), sequence (Q15303 whole entry): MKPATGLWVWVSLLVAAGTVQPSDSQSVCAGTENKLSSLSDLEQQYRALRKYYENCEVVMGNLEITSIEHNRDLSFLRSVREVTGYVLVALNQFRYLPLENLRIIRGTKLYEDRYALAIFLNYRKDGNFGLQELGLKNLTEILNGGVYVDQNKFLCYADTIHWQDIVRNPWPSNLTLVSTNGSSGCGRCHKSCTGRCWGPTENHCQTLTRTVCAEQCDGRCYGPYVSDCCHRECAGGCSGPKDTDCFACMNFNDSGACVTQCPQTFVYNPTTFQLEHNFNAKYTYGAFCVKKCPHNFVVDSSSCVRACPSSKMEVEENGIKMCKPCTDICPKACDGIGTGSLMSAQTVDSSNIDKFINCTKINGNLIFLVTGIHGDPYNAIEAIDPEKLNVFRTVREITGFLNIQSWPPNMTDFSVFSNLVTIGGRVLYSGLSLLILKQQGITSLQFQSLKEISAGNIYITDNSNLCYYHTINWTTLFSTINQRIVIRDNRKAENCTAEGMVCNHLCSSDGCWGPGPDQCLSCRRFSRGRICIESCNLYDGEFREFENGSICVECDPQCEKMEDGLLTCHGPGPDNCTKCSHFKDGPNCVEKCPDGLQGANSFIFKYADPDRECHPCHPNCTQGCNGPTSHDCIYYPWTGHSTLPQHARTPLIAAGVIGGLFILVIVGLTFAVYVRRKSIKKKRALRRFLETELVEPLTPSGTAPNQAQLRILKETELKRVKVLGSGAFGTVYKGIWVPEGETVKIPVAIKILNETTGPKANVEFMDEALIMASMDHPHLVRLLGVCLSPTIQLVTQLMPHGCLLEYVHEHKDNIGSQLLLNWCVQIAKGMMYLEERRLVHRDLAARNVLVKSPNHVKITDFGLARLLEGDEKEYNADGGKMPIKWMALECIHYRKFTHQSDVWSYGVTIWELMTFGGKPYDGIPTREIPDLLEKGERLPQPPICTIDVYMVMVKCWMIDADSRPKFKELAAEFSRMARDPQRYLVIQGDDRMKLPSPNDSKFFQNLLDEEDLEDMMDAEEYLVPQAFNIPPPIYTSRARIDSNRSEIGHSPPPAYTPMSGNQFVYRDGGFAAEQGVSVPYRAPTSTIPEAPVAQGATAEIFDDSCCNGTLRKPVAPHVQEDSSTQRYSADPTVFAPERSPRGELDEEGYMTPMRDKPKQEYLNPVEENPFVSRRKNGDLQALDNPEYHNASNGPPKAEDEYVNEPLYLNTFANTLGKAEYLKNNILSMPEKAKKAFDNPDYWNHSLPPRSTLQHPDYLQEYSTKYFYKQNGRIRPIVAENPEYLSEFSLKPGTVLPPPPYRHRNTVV
Serine/threonine-protein kinase pim-1, sequence (P11309 whole entry, looked up): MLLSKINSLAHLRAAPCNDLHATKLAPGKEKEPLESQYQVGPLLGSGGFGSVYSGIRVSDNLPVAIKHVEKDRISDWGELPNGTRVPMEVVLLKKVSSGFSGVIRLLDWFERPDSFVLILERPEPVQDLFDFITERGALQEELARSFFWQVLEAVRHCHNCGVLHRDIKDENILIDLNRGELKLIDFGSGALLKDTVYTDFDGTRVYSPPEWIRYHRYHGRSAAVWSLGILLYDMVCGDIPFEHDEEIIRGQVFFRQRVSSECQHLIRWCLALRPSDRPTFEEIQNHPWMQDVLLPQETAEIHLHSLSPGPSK

| AUC(0-t) at 24 h [2] [ng·h/mL] | Tmax [3] [h] | IC50 (cells) [nM] | inhibition [7] [%] | half-life [8] [h] | Cmax [9] [ng/mL] | AUC(0-inf) [10] [ng·h/mL] | half-life at 0.5 µM [11] [h] | solubility [12] | IC50 [13] [nM] | clearance [14] [mL/min/kg] | GI50 (MDA-MB-231 [15]) [nM] | concentration at 24 h [17] [ng/mL] | CL/F [19] [mL/min/kg] | Structure (SMILES) | Activity (Mus musculus [1]) | Activity (Mus musculus [4]) | Activity (Mus musculus [5]) | Activity (Mus musculus [6]) | Activity (Mus musculus [16]) | inhibition (Homo sapiens [18]) [%] | other results |
| --- | --- | --- | --- | --- | --- | --- | --- | --- | --- | --- | --- | --- | --- | --- | --- | --- | --- | --- | --- | --- | --- |
| 1040 | 1 | 600 | 56.4 | 4.3 | 101 | 1060 | 0.367 | Soluble | 137 | 51 | 900 | 3.5 | 157 | FC(F)(F)c1csc(NC(=S)Nc2ccc3ncnc(Nc4cccc(Cl)c4)c3c2)n1 | Non-Toxic | Non-Toxic | Non-Toxic | Non-Toxic | Non-Toxic | 92 | – |
| 5440 | 8 | 300 | 87.6 | 7.8 | 327 | 6330 | 2.32 | Soluble | 60.1 | 19 | 1100 | 79 | 26.3 | Fc1cc(F)cc(NC(=S)Nc2ccc3ncnc(Nc4cccc(Cl)c4)c3c2)c1 | Non-Toxic | Non-Toxic | Non-Toxic | Non-Toxic | Non-Toxic | 73.5 | inhibition [20]: inactive; TGI (MDA-MB-231 [21]): Active; TGI (MDA-MB-231 [22]): Active; inhibition [23]: inactive |
| – | – | – | – | – | – | – | – | – | – | – | – | – | – | O=C1NC(=O)/C(=C/c2cccc(C(F)(F)F)c2)S1 | – | – | – | – | – | – | inhibition (Homo sapiens [24]): inactive |
